# MC4R ag barr – MC4R agonists recruiting beta-arrestin, primary screen, cell-based, luminescence, agonist arm of biased-ligand search; U2OS MC4R beta-arrestin complementation; percent of melanotan II response, DMSO zero; activation, % at 8.9 µM; hit rate 0.98% among 360,000; AID 540308, 2011;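 active = activation above a per-plate cutoff, the mean activation of sample wells on that plate plus 3 SD, cut at about 8% in these data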
# aDG glyco act – activators of alpha-DG glycosylation, primary screen, uHTS, Pro5-aDG cells, AlphaScreen. activation, % at 10 µM. hit rate 0.22% among 360,000. alpha-DG glycosylation AlphaScreen (IIH6); 0% Pro5, 100% B10-LARGE cell signal. AID 624168, 2012;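 active = activation of at least 8% versus controls, or a plate z-score of at least 8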;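 also: Pro5 are CHO cells carrying HIG-tagged alpha-DG that lacks glycosylation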
# TbMetRS inhib – T. brucei MetRS inhibitors, primary screen, biochemical, luminescence. methionyl-tRNA synthetase (Trypanosoma brucei brucei). purified T. brucei MetRS, ATP depletion, Kinase-Glo luminescence. inhibition, % at 11.9 µM. hit rate 0.4% among 360,000;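 active = inhibition above a per-plate cutoff of the control wells' mean inhibition plus 3 SD, cut at about 5.5% in these data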;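 also: 0% = DMSO wells median and 100% = median of wells with control inhibitor compound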
#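 Test system – parasite MetRS enzyme · Reagent – substrates ATP, L-methionine and bulk Escherichia coli tRNA · Doses – 11.9 µM compound single dose, 0.9% DMSO · Times – 15 min enzyme-compound preincubation, 2 h reaction, 10 min detection, 25 °C · Signal – Kinase-Glo luminescence, ATP depletion format · Controls – DMSO-only wells as low control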
# MC4R antagonist – MC4R antagonists of cAMP signaling, primary screen, cell-based, TR-FRET, antagonist arm of biased-ligand search. MC4R-expressing cells, MTII-stimulated cAMP, LANCE TR-FRET. inhibition, % at 6.5 µM. hit rate 0.48% among 360,000. AID 540295, 2011;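 active = inhibition above its plate's cutoff, the mean of tested wells on that plate plus 3 SD, cut at about 29% in these data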;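 also: 0% = Melanotan II alone and 100% = Melanotan II plus saturating MCL0020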
#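 Assay system: U2OS-MC4R stable cell line; Also added: Melanotan II; Technique: Eu-cAMP/anti-cAMP TR-FRET, emission 671 nm; Times: 30-min compound, 1-h challenge, 1-h detection, room temperature.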
# H9c2 TAG inh – inhibitors of triacylglycerol accumulation, primary screen, cell-based, uHTS, fluorescence, H9c2 | H9c2 cells, Nile Red lipid (TAG) fluorescence; cells loaded with 200 µM oleic acid | inhibition, % at 12.5 µM | hit rate 0.66% among 230,000 | AID 651582, 2012;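 active = pattern-corrected inhibition of lipid staining of at least 50% with the nuclear-stain viability signal not falling by more than 50%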;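 also: 0% = DMSO wells and 100% = triacsin C control wells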
# NTR1 agonist – agonists of human NTR1, primary screen, imaging, U2OS cells, beta-arrestin-GFP, high content. Neurotensin receptor type 1 (Homo sapiens), P30989. NTR1-U2OS beta-arrestin-GFP spot imaging, agonist mode. activation, % at 20 µM. hit rate 0.17% among 330,000. AID 493036, 2011;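 active = activation at or above 40% of the spot to cytoplasm intensity ratio, with at least 20 cells analyzed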;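 also: 0% = DMSO without peptide and 100% = 100 nM NTR1 peptide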
# Target sequence (P30989 whole entry, looked up): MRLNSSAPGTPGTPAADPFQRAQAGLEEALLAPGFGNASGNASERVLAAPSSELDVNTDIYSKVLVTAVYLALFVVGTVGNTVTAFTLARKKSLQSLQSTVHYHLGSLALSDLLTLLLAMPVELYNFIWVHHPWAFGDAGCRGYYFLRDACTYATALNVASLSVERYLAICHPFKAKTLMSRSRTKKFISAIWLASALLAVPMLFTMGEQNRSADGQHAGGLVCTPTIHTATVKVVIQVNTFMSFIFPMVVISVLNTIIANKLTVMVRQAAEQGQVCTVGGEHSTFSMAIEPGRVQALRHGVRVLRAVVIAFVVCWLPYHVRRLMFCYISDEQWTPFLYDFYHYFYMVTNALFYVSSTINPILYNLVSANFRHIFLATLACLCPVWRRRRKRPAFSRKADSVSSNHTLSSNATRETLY
# MC4R barr ag – MC4R beta-arrestin agonists, retest, confirmation, cell-based, luminescence, U2OS; hit rate 31% among 2,400; activation, % at 8.9 µM; AID 602192, 2012; U2OS MC4R beta-arrestin recruitment; scaled DMSO 0%, Melanotan II 100%; shares compounds with MC4R ag barr;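 active = mean activation across replicates above the hit cutoff set in the earlier primary screen, cut at about 8% in these data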
# MOR DOR agonist – agonists of MOR-DOR heterodimerization, counter-screen for MC4R biased agonist project, cell-based, luminescence; U2OS PathHunter beta-arrestin, beta-gal luminescence; percent of deltorphin B response, DMSO zero; hit rate 5.8% among 2,400; activation, % at 9.2 µM; shares compounds with MC4R ag barr;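 active = mean activation across replicates exceeds the hit threshold derived in the earlier primary screen, cut at about 18% in these data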;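 also: 100% = deltorphin B at 0.9 µM final and 0% = DMSO alone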
# * = called active by the depositor; . = not tested or not shown; ! = a repeat was not active. An excerpt weighted towards active compounds, which were near 2.4% of everything screened.
SMILES,MC4R ag barr,aDG glyco act,TbMetRS inhib,MC4R antagonist,H9c2 TAG inh,NTR1 agonist,MC4R barr ag,MOR DOR agonist
CN(C)C(=O)c1ccc(SC(=S)NCc2ccccc2)cc1,.,0,-1,.,.,.,.,.
CCOC(=O)c1sc2ccccc2c1OC(=O)c1ccc(C)cc1,14*,0,0,5,.,-3,7,8
COc1cc2nc(N3CCN(c4cc(C)ccc4C)CC3)nc(N)c2cc1OC,12*,0,-1,7,.,8,9.8*,21*
Cc1cc(CSc2ccccc2)ccc1NC(=O)c1ccc(C)c([N+](=O)[O-])c1,6,0,0,-10,13,6,.,.
COc1ccc(CNc2nc(NCc3ccc(OC)cc3)c3[nH]cnc3n2)cc1,12*,0,0,5,-18,6,8.8*,3
Cc1ccccc1OCC(=O)NC(=S)Nc1cccc2cc(O)ccc12,16*,0,0,6,1,32,23*,9
O=C1/C(=C/c2ccc(F)cc2)SC(=S)N1Nc1ncc(C(F)(F)F)cc1Cl,9.9*,0,-1,2,-13,0,5,2
Nc1ccc(-c2cc(NC=O)c3ncc(-c4cccc(C(F)(F)F)c4)n3c2)cn1,11*,1,0,-18,16,.,5,5
Cc1cc(F)cc(-c2cc(C(=O)NCC3CCCCC3)[nH]n2)c1,13*,0,0,-3,2,.,0,5
COc1cc(/C=C2\CC/C(=C\c3cc(OC)c(O)c(OC)c3)C2=O)cc(OC)c1O,21*,0,0,-8,1,5,56*,35*
CC(=O)Nc1cc(-c2ccc(C(=O)N3CCOCC3)cc2)cn2c(-c3ccc(C(C)=O)cc3)cnc12,3,0,0,8,1,.,.,.
Cc1cccc(NC(=O)CCC(=O)OCc2ccc(Br)cc2)c1,0,0,0,16,.,-1,.,.
COC(=O)c1ccc(NC(=O)COc2coc(CN3CCc4ccccc43)cc2=O)cc1,-4,0,0,-1,-10,0,.,.
O=C(NCC1OCCc2ccccc21)c1ccc(NC(=O)c2ccc(Cl)cc2Cl)cc1 (configuration not stated),15*,0,0,-8,.,13,2,2
O=C(CSc1ccc(Cl)cc1)Nc1cccc(-c2nc3ccccc3[nH]2)c1,7,0,0,5,.,1,.,.
COc1ccc(/C=C2/C(=O)ON=C2c2ccccc2)cc1OC,0,0,-2,-1,-27,4,.,.
Cc1cc(C)n(-c2nc(NCCN(C)C)c3c4c(sc3n2)CCCC4)n1,5,0,-1,3,129,8,.,.
O=C(CSCc1ccc(Cl)cc1)Nc1ccc(-c2nnc(-c3ccccc3)o2)cc1,9.9*,0,-1,-2,.,1,2,2
Cc1nc2ccccc2c2oc(C(=O)Nc3ccc(C(C)C)cc3)cc12,27*,2,-2,3,-11,10,9.2*,4
CCOc1ccc(NC(=O)CC(c2ccccc2)c2ccc(F)cc2)cc1 (configuration not stated),17*,0,0,4,.,0,0,6

# Assay outcomes: PubChem, several laboratories
